Activity calls are given as the source filed them. The rule behind the calls is not given here.
What was measured:
[1] = Cytotoxicity against human Y79 cells assessed as reduction in cell number incubated for 44 hrs by alamar blue based fluorescence assay
[2] = Antiproliferative activity against HREC assessed as reduction in cell number incubated for 44 hrs by alamar blue based fluorescence assay; type: functional; details: Homo sapiens
[3] = Cytotoxicity against human 92-1 cells assessed as reduction in cell number incubated for 44 hrs by alamar blue based fluorescence assay
[4] = Antiproliferative activity against HUVEC assessed as reduction in cell number incubated for 44 hrs by alamar blue based fluorescence assay; details: human, HUVEC cells
Outline: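 Primary endothelial cells (HRECs, HUVECs; passage 5–8) in EGM-2; 2,500 cells seeded, 24 h at 37°C, 5% CO2, then compounds 0.5 nM–500 μM for 44 h. alamarBlue added 4 h, fluorescence ex 560/em 590 nm.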

[5] = Antiproliferative activity against human ARPE19 assessed as reduction in cell number incubated for 44 hrs by alamar blue based fluorescence assay; details: ARPE-19 cells
Homo sapiens [6] = species: Homo sapiens; assay: Antiangiogenic activity against HREC assessed as reduction in tube formation incubated for 8 hrs by matrigel based tube formation assay; type: functional
Outline: (§1)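 HRECs (passage 5–8), 15,000 cells in EGM-2 medium, plated on Matrigel basement membrane coat with DMSO vehicle or graded compound concentrations; SH-11037 as positive control. Images taken after 8 h; tubule length quantified by Angiogenesis Analyzer macros and expressed relative to DMSO control. Mean ± SEM, n=3–6 wells, duplicate experiments; one-way ANOVA with Dunnett's test.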

Homo sapiens [7] = species: Homo sapiens; assay: Antiangiogenic activity against HREC assessed as reduction in tube formation at 0.05 to 0.5 uM incubated for 8 hrs by matrigel based tube formation assay; type: functional; outline: as §1
Homo sapiens [8] = species: Homo sapiens; assay: Antiangiogenic activity against HREC assessed as reduction in tube formation at 0.01 to 0.1 nM incubated for 8 hrs by matrigel based tube formation assay; type: functional; outline: as §1
Homo sapiens [9] = species: Homo sapiens; assay: Antiangiogenic activity against HREC assessed as reduction in tube formation at 0.01 to 0.1 uM incubated for 8 hrs by matrigel based tube formation assay; type: functional; outline: as §1

Row | Compound | GI50 at 44 h [1] [µM] | GI50 [2] [µM] | GI50 at 44 h [3] [µM] | GI50 at 44 h [4] [µM] | GI50 at 44 h [5] [µM] | inhibition (Homo sapiens [6]) | inhibition (Homo sapiens [7]) | inhibition (Homo sapiens [8]) | inhibition (Homo sapiens [9])
1 | COc1cc2c(cc1O)C[C@]21COc2cc(OC(C)=O)cc(OC(C)=O)c2C1=O | > 100 | > 100 | > 100 | > 100 | – | – | – | – | –
2 | O=C1c2c(O)cc(O)cc2OC[C@H]1Cc1ccc(O)c(O)c1 | > 100 | > 100 | > 100 | > 100 | – | – | – | – | –
3 | COc1c(O)cc2c(c1O)C(=O)/C(=C/c1ccc(O)c(O)c1)CO2 | > 100 | > 100 | > 100 | – | > 100 | – | – | – | –
4 | COc1ccc(/C=C2\COc3cc(O)c(O)c(O)c3C2=O)cc1O | 23 | 17 | > 100 | 41 | – | – | – | – | –
5 | COc1ccc(C[C@]2(O)COc3cc(OC)cc(O)c3C2=O)cc1 | > 100 | 64 | > 100 | – | > 100 | – | – | – | –
6 | CC(=O)Oc1cc(O)cc2c1C(=O)/C(=C/c1ccc(O)c(O)c1)CO2 | 2.5 | 1.4 | > 100 | 5 | – | Dose-dependent effect | – | – | –
7 | COc1cc(OC(C)=O)cc2c1C(=O)/C(=C/c1ccc(OC(C)=O)cc1)CO2 | > 100 | 96 | > 100 | 43 | – | – | – | – | –
8 | COc1cc(O)cc2c1C(=O)[C@H](Cc1ccc(O)c(O)c1)CO2 | 25 | > 100 | > 100 | 14 | – | – | – | – | –
9 | COc1ccc2c(c1OC)OC/C(=C\c1ccc(SC)cc1)C2=O | 11 | 3.6 | > 100 | – | > 100 | – | – | – | –
10 | COc1ccc(C[C@]2(O)COc3cc(O)cc(O)c3C2=O)cc1 | > 100 | 74 | > 100 | – | > 100 | – | – | – | –
11 | COc1c(O)c(OC)c2c(c1O)OC[C@@H](Cc1ccc(O)cc1)C2=O | > 100 | > 100 | > 100 | – | > 100 | – | – | – | –
12 | COc1cc(O)c2c(c1)OC[C@]1(Cc3c1cc(OC)c(OC)c3O)C2=O | > 100 | > 100 | > 100 | > 100 | – | – | – | – | –
13 | COc1ccc(/C=C2\COc3cc(OC)c(OC)c(O)c3C2=O)cc1O | 2.4 | 0.26 | > 100 | – | 4.8 | – | Active | – | –
14 | O=C1/C(=C/c2ccc(O)cc2)COc2cc(O)cc(O)c21 | > 100 | 60 | > 100 | – | > 100 | – | – | – | –
15 | COc1ccc(/C=C2\COc3cc(OC)c(OC)c(OC)c3C2=O)cc1O | 23 | 2.2 | 8.2 | – | 1.3 | – | – | – | –
16 | COc1ccc(/C=C2\COc3cc(OC(C)=O)c(O)c(O)c3C2=O)cc1OC(C)=O | 29 | 16 | 69 | 11 | – | Dose-dependent effect | – | – | –
17 | CC(=O)Oc1cc(C[C@H]2COc3cc(O)cc(O)c3C2=O)ccc1O | > 100 | > 100 | > 100 | > 100 | – | – | – | – | –
18 | O=C1c2c(O)cc(O)cc2OC[C@H]1Cc1ccc(O)cc1 | > 100 | > 100 | > 100 | > 100 | – | – | – | – | –
19 | O=C1c2c(O)cc(O)cc2OC[C@]12Cc1cc3c(cc12)OCO3 | > 100 | > 100 | > 100 | > 100 | – | – | – | – | –
20 | COc1c(O)cc(O)c2c1OC[C@@H](Cc1ccc(O)cc1)C2=O | > 100 | 64 to 100 | > 100 | > 100 | > 100 | – | – | – | –
21 | COc1ccc(CC2COc3cc(OC)c(OC)c(OC)c3C2)cc1O (racemic) | 18 | 0.00023 | 52 | – | 0.00034 | – | – | Active | –
22 | COc1cc2c(cc1O)C[C@]21COc2cc(O)cc(O)c2C1=O | > 100 | > 100 | > 100 | > 100 | – | – | – | – | –
23 | COc1ccc(C[C@@H]2COc3c(OC)c(O)cc(O)c3C2=O)cc1 | > 100 | > 100 | > 100 | – | > 100 | – | – | – | –

Row | Compound | GI50 at 44 h [1] [µM] | GI50 [2] [µM] | GI50 at 44 h [3] [µM] | GI50 at 44 h [4] [µM] | GI50 at 44 h [5] [µM] | inhibition (Homo sapiens [6]) | inhibition (Homo sapiens [7]) | inhibition (Homo sapiens [8]) | inhibition (Homo sapiens [9])
24 | O=C1/C(=C/c2ccc(O)c(O)c2)COc2cc(O)cc(O)c21 | > 100 | > 100 | > 100 | – | > 100 | – | – | – | –
25 | COc1c(O)cc2c(c1O)C(=O)[C@H](Cc1ccc(O)cc1)CO2 | > 100 | > 100 | > 100 | > 100 | – | – | – | – | –
26 | COc1ccc(/C=C2\COc3cc(OC(C)=O)cc(O)c3C2=O)cc1O | 58 | 18 | 67 | 26 | – | Dose-dependent effect | – | – | –
27 | COc1ccc(C[C@H]2COc3cc(OC(C)=O)cc(OC(C)=O)c3C2=O)cc1O | > 100 | > 100 | > 100 | 92 | – | – | – | – | –
28 | COc1ccc(CC2COc3cc(OC)c(OC)c(OC)c3C2=O)cc1O (racemic) | > 100 | 0.21 | > 100 | – | > 100 | – | – | – | –
29 | COc1ccc(C[C@@H]2COc3cc(OC)c(OC)c(OC)c3C2=O)cc1O | 85 | 0.035 | > 100 | – | > 100 | – | – | – | Active
30 | COc1c(O)cc2c(c1O)C(=O)[C@H](Cc1ccc(O)c(O)c1)CO2 | > 100 | > 100 | > 100 | – | > 100 | – | – | – | –
31 | CCOc1ccc(C(=O)/C=C/c2ccc(OC)c(OC)c2)c(O)c1C | > 100 | 3.9 | > 100 | – | > 100 | – | Active | – | –
32 | COc1cc2c(cc1O)[C@@]1(COc3cc(O)cc(O)c3C1=O)C2 | > 100 | > 100 | > 100 | > 100 | – | – | – | – | –
33 | COc1ccc(CC2(O)COc3cc(O)cc(O)c3C2=O)cc1 (configuration not stated) | > 100 | > 100 | > 100 | > 100 | – | – | – | – | –
34 | COc1cc(O)cc2c1C(=O)[C@H](Cc1ccc(O)cc1)CO2 | > 100 | > 100 | > 100 | > 100 | – | – | – | – | –
35 | COc1ccc(/C=C2\COc3c(OC)c(O)cc(O)c3C2=O)cc1 | > 100 | > 100 | > 100 | – | > 100 | – | – | – | –
36 | COc1cc(O)cc2c1C(=O)/C(=C/c1ccc(O)c(O)c1)CO2 | > 100 | > 100 | > 100 | > 100 | – | – | – | – | –
37 | COc1ccc(C[C@@H]2COc3cc(O)cc(O)c3C2=O)cc1 | > 100 | > 100 | > 100 | > 100 | – | – | – | – | –
38 | COc1cc(OC)c2c(c1)OC/C(=C\c1ccc(SC)cc1)C2=O | 2 | 2.5 | > 100 | – | 48 | – | – | – | –
39 | COc1cc2c(cc1O)C[C@]21COc2cc(OC(C)=O)cc(O)c2C1=O | > 100 | > 100 | > 100 | > 100 | – | – | – | – | –
40 | COc1cc(O)c2c(c1)OC[C@]1(Cc3c1cc(OC)c(OC)c3OC)C2=O | > 100 | > 100 | > 100 | > 100 | – | – | – | – | –
41 | COc1cc2c(c(OC)c1OC)C(=O)/C(=C/c1ccc(Cl)c(O)c1)CO2 | 13 | 0.11 | 3.6 | – | 0.73 | – | – | – | –
42 | O=C1CCOc2cc(O)cc(O)c21 | > 100 | > 100 | > 100 | > 100 | – | – | – | – | –
43 | COc1c(O)cc(O)c2c1OC/C(=C\c1ccc(O)cc1)C2=O | > 100 | 40 | > 100 | > 100 | – | – | – | – | –
44 | O=Cc1ccc(O)cc1 [4-HYDROXYBENZALDEHYDE] | > 100 | > 100 | > 100 | > 100 | – | – | – | – | –
45 | COc1cc(O)cc(OC)c1C(=O)/C=C/c1ccc(O)cc1 | > 100 | > 100 | – | > 100 | – | – | – | – | –
